Series [1] deals with HuH7 cells. The class given is cell-based, human.
In series [2] the target is T1, PfPK5 (Plasmodium falciparum, UniProt P61075). The conditions noted are these: read-out: PfPK5 Kd; cited from earlier work.
Series [3] concerns the target T1, PfPK5. Put plainly: KINOMEscan active-site-directed competition binding assay, PfPK5. The following applies: read-out: PfPK5 Kd(app), determined in duplicate, 0–30 μM.
Series [4] concerns P. falciparum Dd2 asexual blood stage parasites. The series is described as follows: P. falciparum Dd2 asexual blood stage inhibition. The conditions noted are these: read-out: blood stage parasite EC50, dose-response. The class given is cell-based, Plasmodium falciparum. The procedure, abridged:
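Asexual blood-stage P. falciparum Dd2 cultured with test compound in O-positive human blood for 72 h at 37 °C under 93% N2, 4% CO2, 3% O2, with 0.2% DMSO final. Nuclei then stained with SYBR Green I and fluorescence read. Data normalised to DMSO, with artesunate as positive control.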

The target in series [5] is T1, PfPK5. The conditions noted are these: read-out: PfPK5 IC50; cited from earlier work.

Like-named read-outs stand apart in the source and are kept apart here.

T1 sequence (P61075 whole entry): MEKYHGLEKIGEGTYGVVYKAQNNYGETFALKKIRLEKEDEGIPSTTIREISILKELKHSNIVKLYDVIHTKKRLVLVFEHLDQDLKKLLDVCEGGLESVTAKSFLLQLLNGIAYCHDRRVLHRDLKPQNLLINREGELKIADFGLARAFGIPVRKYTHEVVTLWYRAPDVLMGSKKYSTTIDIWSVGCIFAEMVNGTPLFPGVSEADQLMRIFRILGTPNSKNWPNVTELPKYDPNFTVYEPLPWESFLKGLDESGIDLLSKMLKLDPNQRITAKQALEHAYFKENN

Consider `Nc1nc(Nc2ccc(S(N)(=O)=O)cc2)nn1C(=S)Nc1c(F)cccc1F` [Compound 1a], for which the half-maximal effective concentration (EC50) (commonly the concentration needed to bring the measured effect to its halfway point) in series [1] was found to be 67 µM; in series [4] it was 0.14 µM. For the same molecule, the Kd was 0.32 µM in series [2] and 0.37 µM in series [3].
As to `CC(C)[C@H](CO)Nc1nc(Nc2cccc(Cl)c2)c2ncn(C(C)C)c2n1` [Purvalanol A, purvalanol A], the IC50 (usually the concentration at which inhibition is half-maximal) in series [5] was 8 µM.
As to `O=C1Nc2ccccc2/C1=C1/Nc2ccccc2/C1=N\O` [indirubin-3´-monoxime], the IC50 in series [5] was 6 µM.
